Experimental data pooled from the literature.
Lines come from different studies, so protocols differ. ≈ marks a conversion by molar mass, not a printed value.
Organism: Klebsiella pneumoniae

Cc1[nH]c(C(=O)Nc2ccc(C(=O)NCC(=O)O)cc2N2CCNCC2)c(Cl)c1Cl.Cl
MIC (microbial growth, broth dilution; ATCC700603): > 32 µg/mL

C[C@H]1COc2c(N3CCN(C)CC3)c(F)cc3c(=O)c(C(=O)O)cn1c23
MIC (microbial growth, broth dilution): > 16 µg/mL

C[C@@H](O)[C@H]1C(=O)N2C(C(=O)O)=C(S[C@@H]3CN[C@H](C(=O)N(C)C)C3)[C@H](C)[C@H]12
MIC90 (microbial growth, broth dilution; clinical isolate): 1020 µg/mL (≈ 2670 µM)

CC(C)(C)OC(=O)N1CCN(c2cc(C(=O)NCC(=O)O)ccc2NC(=O)c2cc(Br)c(Br)[nH]2)CC1
MIC (microbial growth, broth dilution; ATCC700603): > 32 µg/mL

C[C@H]1COc2c(N3CCN(C)CC3)c(F)cc3c(=O)c(C(=O)O)cn1c23
MBC (microbial killing; ATCC27736): 0.06 µg/mL (≈ 0.166 µM)

COc1cc(C=Nc2cccc(O)c2)ccc1O
inhibition zone (microbial growth, disc diffusion; 2000 µg/mL, 24 h): 15.5 mm

CC(C)(O/N=C(\C(=O)N[C@@H]1C(=O)N2C(C(=O)[O-])=C(C[n+]3ccccc3)CS[C@H]12)c1csc(N)n1)C(=O)O
MIC (microbial growth, broth dilution; 20 h, clinical isolate): > 128 µg/mL

CN(C)c1cc(NC(=O)CNC(C)(C)C)c(O)c2c1C[C@H]1C[C@H]3[C@H](N(C)C)C(O)=C(C(N)=O)C(=O)[C@@]3(O)C(O)=C1C2=O
MIC (microbial growth, broth dilution): 0.5 µg/mL (≈ 0.854 µM)

Cc1[nH]c(C(=O)Nc2ccc(C(=O)NCC(=O)O)cc2N2CC[C@H](N)C2)c(Cl)c1Cl.Cl
MIC (microbial growth, broth dilution; ATCC700603): > 32 µg/mL

COc1cc(C=Nc2ccc(C)cc2Cl)ccc1O
inhibition zone (microbial growth, disc diffusion; 2000 µg/mL, 24 h): 15 mm

CC(C)(C)OC(=O)N[C@H]1CCN(c2cc(C(=O)NCC(=O)O)ccc2NC(=O)c2cc(Br)c(Br)[nH]2)C1
MIC (microbial growth, broth dilution; ATCC700603): > 32 µg/mL

CC(C)(O/N=C(\C(=O)N[C@@H]1C(=O)N2C(C(=O)[O-])=C(C[n+]3ccccc3)CS[C@H]12)c1csc(N)n1)C(=O)O
inhibition zone (microbial growth, disc diffusion; 2000 µg/mL, 24 h): 12 mm
